pEC50: −log10 of the molar value. Activity calls are given as the source filed them. The calls are words filed in the database; no cut-off is given here.
Tests used:
Saccharomyces cerevisiae [1] = assay: Toxicity against wild type yeast MDY326 assessed as 2 fold reduction of cell growth at 150 uM; type: organism-based; conditions: in vivo
Procedure, shortened: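 Wild-type strain MDY326 (pdr5Δ snq2Δ) diluted to OD600 0.0003 in YPD, compound serially diluted into 30 μl cultures, grown 18–24 h at 30°C humidified; OD490 read after vortexing, normalized to untreated/DMSO wells; value is the concentration producing 2-fold growth inhibition.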

Saccharomyces cerevisiae [2] = assay: Effect on maturation of alpha-factor2 in yeast MDY330 carrying temperature sensitive allele of clathrin heavy chain gene; type: functional, organism-based
Procedure, shortened: (§1)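 Yeast grown at 30°C to OD600 0.2 in YPD with compound (25 μM) or DMSO, washed twice in SCMG containing 50 μM compound, pulse-labeled 10 min with [35S]methionine (50 μCi per OD600), chased 30 min in YPD, stopped with NaF/NaN3 (10 mM final); secreted α-factor immunoprecipitated from medium, resolved by SDS/PAGE and autoradiography; DMSO-treated and wild-type (MDY326) cells as reference.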

Saccharomyces cerevisiae [3] = assay: Effect on maturation of alpha-factor2 in gga2delta containing yeast MDY380; type: functional, organism-based; procedure, shortened: as §1
Saccharomyces cerevisiae [4] = assay: Growth inhibition of wild type yeast MDY326 assessed as cell growth at 25 uM; type: functional; set-up: scale not given: the % may be the effect or the level left
Procedure, shortened: (§2)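 Overnight cultures (pdr5Δ snq2Δ background) diluted to OD600 0.0003 in YPD, given serially diluted compound in 30-μl cultures, grown 18–24 h at 30°C humidified; OD490 read after vortexing; growth expressed as fold inhibition relative to the same strain with DMSO.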

Saccharomyces cerevisiae [5] = assay: Effect on localization of chitin synthase Chs3p in CHS6 deficient yeast MDY335 assessed as induction of chitin bud scars at 25 uM by fluorescence microscopy; type: functional, organism-based
Procedure, shortened: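 chs6Δ cells (pdr5Δ snq2Δ background) grown overnight at 30°C in YPD with 25 μM compound or DMSO; cells mixed 1:1 with 2.5 mM calcofluor white in YPD for 10 min, washed twice, chitin rings scored by fluorescence microscopy.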

Saccharomyces cerevisiae [6] = assay: Growth inhibition of apl2/4 deficient yeast MDY334 cells assessed as cell growth at 25 uM relative to wild-type; type: functional; set-up: scale not given: the % may be the effect or the level left
Saccharomyces cerevisiae [7] = assay: Growth inhibition of gga1/2 deficient yeast MDY327 cells assessed as cell growth at 25 uM relative to wild-type; type: functional; set-up: scale not given: the % may be the effect or the level left
Saccharomyces cerevisiae [8] = assay: Growth inhibition of yeast MDY330 carrying temperature sensitive allele of clathrin heavy chain gene assessed as cell growth at 25 uM relative to wild-type; type: functional; set-up: scale not given: the % may be the effect or the level left
Saccharomyces cerevisiae [9] = assay: Toxicity against wild type yeast MDY326 assessed as 2 fold reduction of cell growth; type: organism-based; conditions: in vivo
Procedure, shortened: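 Wild-type cells (pdr5Δ snq2Δ) grown 18–24 h at 30°C in YPD with serially diluted compound; OD490 read; value is concentration giving 2-fold growth inhibition versus DMSO.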

Saccharomyces cerevisiae [10] = assay: Inhibition of maturation of alpha-factor2 in wild type yeast MDY326 at 25 uM; type: functional, organism-based
Procedure, shortened: (§3)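 Cells treated overnight with 25 μM compound or DMSO in YPD to OD600 0.2, washed in SCMG with 50 μM compound, labeled 10 min with [35S]methionine, chased 30 min; α-factor immunoprecipitated from medium, SDS/PAGE and autoradiography.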

Saccharomyces cerevisiae [11] = assay: Effect on maturation of carboxyl peptidase S in wild type yeast MDY326 assessed as delay in maturation at 25 uM by pulse-chase immunoprecipitation; type: functional
Procedure, shortened: (§4)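 Cells grown overnight in YPD with 25 μM compound or DMSO, labeled 10 min with [35S]methionine, chase started by adding yeast extract/cysteine/methionine; CPS immunoprecipitated at chase points; precursor versus mature forms compared by SDS/PAGE and autoradiography.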

Saccharomyces cerevisiae [12] = assay: Effect on maturation of alkaline phosphatase in wild type yeast SEY6210 at 25 uM by pulse-chase immunoprecipitation; type: functional, organism-based
Procedure, shortened: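 SEY6210 grown overnight with 25 μM compound or DMSO, pulse-labeled 5 min with [35S]methionine, chase started by adding yeast extract/cysteine/methionine; ALP immunoprecipitated from lysates at chase points; precursor and mature forms resolved by SDS/PAGE and autoradiography; apl6Δ strain run in parallel.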

Saccharomyces cerevisiae [13] = assay: Degradation of Ste3p receptor in yeast MDY330 carrying temperature sensitive allele of clathrin heavy chain gene by pulse-chase immunoprecipitation; type: functional, organism-based
Procedure, shortened: (§5)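 Cells grown at 30°C to OD600 0.2 in YPD with DMSO or compound, washed twice in SCMG containing 50 μM compound, pulse-labeled 10 min with [35S]methionine (50 μCi per OD600), chased in YPD; samples stopped with NaF/NaN3 (10 mM final) at set chase points; Ste3p immunoprecipitated from lysates, SDS/PAGE and autoradiography.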

Saccharomyces cerevisiae [14] = assay: Inhibition of maturation of alpha-factor2 in gga2delta containing yeast MDY380 at 25 uM; type: functional, organism-based; procedure, shortened: as §3
Saccharomyces cerevisiae [15] = assay: Prevention of maturation of carboxyl peptidase S in gga1/2 deficient yeast MDY327 assessed as delay in maturation at 25 uM by pulse-chase immunoprecipitation; type: functional, organism-based; procedure, shortened: as §4
Saccharomyces cerevisiae [16] = assay: Degradation of Ste3p receptor in gga2delta containing yeast MDY380 by pulse-chase immunoprecipitation; type: functional, organism-based; procedure, shortened: as §5
Saccharomyces cerevisiae [17] = assay: Growth inhibition of gga1/2delta containing yeast MDY327; type: functional, organism-based; procedure, shortened: as §2
Saccharomyces cerevisiae [18] = assay: Growth inhibition of gga1/2delta containing yeast MDY327 carrying wild type SNQ2 and PDR5 gene; type: functional, organism-based
Saccharomyces cerevisiae [19] = assay: Growth inhibition of AP1 deficient yeast MDY334 cells upto 300 uM; type: functional, organism-based; procedure, shortened: as §2
Saccharomyces cerevisiae [20] = assay: Degradation of Ste3p receptor in wild type yeast MDY326 cells by pulse-chase immunoprecipitation; type: functional, organism-based; procedure, shortened: as §5
Saccharomyces cerevisiae [21] = assay: Growth inhibition of wild type yeast MDY326 cells upto 300 uM; type: functional, organism-based; procedure, shortened: as §2

Row | Compound | Activity (Saccharomyces cerevisiae [4]) | Activity (Saccharomyces cerevisiae [5]) | Activity (Saccharomyces cerevisiae [6]) | Activity (Saccharomyces cerevisiae [7]) | Activity (Saccharomyces cerevisiae [8]) | Activity (Saccharomyces cerevisiae [9]) | also measured
1 | CC(=O)c1ccc(N2CCN(Cc3ccccc3F)CC2)cc1 | – | – | – | – | – | – | Activity (Saccharomyces cerevisiae [1]): Toxic
2 | O=C1/C(=C\c2ccc(-c3cccc(Cl)c3)o2)SC(=S)N1CCS(=O)(=O)O | – | – | – | – | – | – | Activity (Saccharomyces cerevisiae [2]): inactive; Activity (Saccharomyces cerevisiae [3]): inactive
3 | c1ccc(CN2CCC(NCC(c3ccccc3)c3ccccc3)CC2)cc1 | 70% | inactive | 70% | <50% | 70% | – | –
4 | CC(=O)c1ccc(N2CCN(Cc3ccsc3)CC2)cc1 | – | – | – | – | – | Non-toxic | –
5 | COc1ccc(CNC2C3CC4CC(C3)CC2C4)c2ccccc12 (stereo not given) | 70% | inactive | 70% | <50% | 70% | – | –
6 | O=C(Nc1ccccc1)c1ccccc1/N=C/c1cc(Br)ccc1O | 70% | inactive | 50% | 50% | 70% | – | –
7 | C/C=C(\C)CN1CCN(c2ccc(C(C)=O)cc2)CC1 | 70% | Active | 70% | <50% | 50% | Non-toxic | Activity (Saccharomyces cerevisiae [10]): inactive; Activity (Saccharomyces cerevisiae [11]): <2; Activity (Saccharomyces cerevisiae [12]): inactive; Activity (Saccharomyces cerevisiae [13]): inactive; Activity (Saccharomyces cerevisiae [14]): Active; Activity (Saccharomyces cerevisiae [15]): Active; Activity (Saccharomyces cerevisiae [16]): inactive; pEC50 (Saccharomyces cerevisiae [17]): 5.40; Activity (Saccharomyces cerevisiae [18]): Active; Activity (Saccharomyces cerevisiae [19]): inactive; Activity (Saccharomyces cerevisiae [20]): inactive; Activity (Saccharomyces cerevisiae [21]): inactive
8 | COC(=O)c1ccccc1/N=C/c1c(O)c(Br)cc2oc3c(c12)CCCC3 | 70% | inactive | 50% | <50% | <50% | – | –
9 | CCN1CCN(c2ccc(C(C)=O)cc2F)CC1 | – | – | – | – | – | Non-toxic | –
10 | CC(=O)c1ccc(N2CCN(Cc3cccs3)CC2)cc1 | – | – | – | – | – | Non-toxic | –
11 | O=C1/C(=C/c2ccc(O)cc2)SC(=S)N1C1CCCCC1 | 70% | inactive | 50% | <50% | <50% | – | –
12 | C/C=C(\C)CN1CCN(c2ccc(C(=O)OCC)cc2)CC1 | – | – | – | – | – | Non-toxic | –
13 | Cc1cc(S)n(-c2ccccc2)n1 | 70% | inactive | 50% | <50% | 50% | – | –
14 | CC1(C(=O)NC(=S)NNC(=O)c2cccnc2)CCCCC1 | 70% | inactive | 70% | <50% | 70% | – | –
15 | COc1ccc(CN2CCN(Cc3cc(Br)ccc3O)CC2)cc1 | – | – | – | – | – | – | Activity (Saccharomyces cerevisiae [2]): inactive; Activity (Saccharomyces cerevisiae [3]): inactive
16 | CC(=O)c1ccc(N2CCN(Cc3ccco3)CC2)cc1 | 70% | Active | 70% | 50% | 50% | – | Activity (Saccharomyces cerevisiae [10]): inactive; Activity (Saccharomyces cerevisiae [14]): Active; Activity (Saccharomyces cerevisiae [19]): inactive; Activity (Saccharomyces cerevisiae [21]): inactive

Row | Compound | Activity (Saccharomyces cerevisiae [4]) | Activity (Saccharomyces cerevisiae [5]) | Activity (Saccharomyces cerevisiae [6]) | Activity (Saccharomyces cerevisiae [7]) | Activity (Saccharomyces cerevisiae [8]) | Activity (Saccharomyces cerevisiae [9]) | also measured
17 | C/C=C(\C)CN1CCN(c2ccc(C(=O)O)cc2)CC1 | – | – | – | – | – | Non-toxic | –
18 | O=C(N/N=C/c1c[nH]c2ccccc12)c1cc(-c2ccc(Cl)cc2)n[nH]1 | 70% | inactive | 70% | <50% | 70% | – | –
19 | O=C1NC(=O)/C(=C\c2cccc(Cl)c2Cl)S1 | 70% | inactive | 70% | 50% | 70% | – | –
20 | CC(=O)c1ccc(N2CCN(Cc3ccccc3C(F)(F)F)CC2)cc1 | – | – | – | – | – | Non-toxic | –
21 | CC(=O)c1ccc(N2CCN(CC3CC3)CC2)cc1 | – | – | – | – | – | Non-toxic | –
22 | CC(=O)c1ccc(N2CCN(Cc3cccc(F)c3F)CC2)cc1 | – | – | – | – | – | – | Activity (Saccharomyces cerevisiae [1]): Toxic
23 | CC(=O)c1ccc(N2CCN(Cc3cc(F)ccc3F)CC2)cc1 | 70% | Active | 70% | <50% | 50% | – | Activity (Saccharomyces cerevisiae [10]): inactive; Activity (Saccharomyces cerevisiae [14]): Active
24 | CC(=O)c1ccc(N2CCN(CC3=CCCCC3)CC2)cc1 | – | – | – | – | – | – | Activity (Saccharomyces cerevisiae [1]): Toxic
25 | CCn1c2ccccc2c2cc(CNC3CCCC3)ccc21 | 70% | inactive | 70% | <50% | 70% | – | –
26 | Cl.N=c1n(Cc2ccccc2)c2ccccc2n1CC(O)COc1ccccc1 (stereo not given) | 70% | inactive | 50% | <50% | 50% | – | –
27 | COC(=O)Oc1c(Br)c(C)c2oc(=O)sc2c1Br | 70% | inactive | 70% | <50% | 70% | – | –
28 | CC(=O)c1ccc(N2CCN(Cc3ccc(Cl)cc3)CC2)cc1 | – | – | – | – | – | Non-toxic | –
29 | CC(C)Cc1ccc(C(C)C(=O)N/N=C/c2ccc(N(C)C)cc2)cc1 (stereo not given) | 70% | inactive | 70% | <50% | 70% | – | –
30 | Cc1cc(O)c(C(C)C)cc1NS(=O)(=O)c1ccc(Cl)cc1 | 70% | inactive | 70% | 50% | 70% | – | –
31 | CC(=O)c1ccc(N2CCN(Cc3ccccc3)CC2)cc1 | – | – | – | – | – | Non-toxic | –
